The structures appear in SMILES notation.

Experimental findings from ChEMBL document CHEMBL3425480 (J Med Chem, 2015) are described below.

The subject of data set [1] is Hepatitis C virus. Briefly: Antiviral activity in HCV 1b infected in HUH 7-lunet cells after 3 days by Dual-Glo luciferase assay. The data set is classed as functional, cell-based, Hepacivirus hominis. The following applies: genotype 1b, Huh-7, 72 h. Put shortly: (§1)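 Multiplex replicon assay in HUH 7-lunet cells carrying a genotype 1b replicon (I389luc-ubi-neo/NS3-3′/ET) or a 2a JFH-1 replicon (2aLucNeo-25). Cells kept in DMEM with GlutaMAX, 10% non-heat-inactivated FBS, 1 mg/mL G-418 and nonessential amino acids. 1600 cells/well (384-well) given serial dilutions. After three days, Renilla luciferase read by Dual-Glo.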

Data set [2] relates to Coxsackievirus B3. Nature of the data set: Anticoxsackie activity in CVB3 strain Nancy infected in human HeLa cells assessed as inhibition of virus-induced cytopathic effect after 4 hrs by XTT assay. The data set is classed as functional, cell-based. Conditions: Enterovirus B, 3 days, in the assay text read “after 3 days” for “after 4 hrs”. Put shortly:
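HeLa cells seeded a day ahead (30000/well) in DMEM with L-glutamine, 2% FBS, penicillin/streptomycin. 3-fold serial compound dilutions in triplicate, 1 h preincubation, then CVB3 added at MOI 0.005 IU/cell. Incubated 3 days at 37 °C, 5% CO2. Viability by XTT over 4 h, absorbance of formazan read. EC50 by nonlinear regression of % viability vs log10 concentration.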
In general terms: Damage to the host cells serves as the signal in cytopathic effect assays.

A further data set relates to Human rhinovirus sp. Nature of the data set: Antirhinovirus activity in HRVM infected in H1-HeLa cells assessed as inhibition of virus-induced cytopathic effect after 3 days by Cell-Titer Glo viability assay. Format: functional, organism-based. The following applies: 72 h. Put shortly:
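H1-HeLa cells in RPMI with 10% heat-inactivated FBS and antibiotics, premixed in batch with HRV1A, HRV14 and HRV16, each at 4× TCID90. Replicate 3-fold serial dilutions in DMSO transferred acoustically (384-well). Incubated three days at 33 °C. Cytopathic effect read as viability by CellTiter-Glo.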

For data set [3], the system named is Hepatitis C virus. Nature of the data set: Antiviral activity in HCV 2a JFH1 infected in HUH 7-lunet cells after 3 days by Dual-Glo luciferase assay. Conditions: subtype 2a JFH1, Huh-7, 72 h. Format: functional, cell-based, Hepacivirus hominis. Put shortly:
as §1

Data set [4] in a line: Inhibition of PI4K3beta (unknown origin) assessed as hydrolysis of ATP for 60 mins by ADP-Glo kinase assay. More on the design: species or system Homo sapiens. Put shortly:
(§2)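 ADP-Glo lipid kinase assay, 5 μL. Final enzyme: PI4K IIIβ 4 ng/μL, IIIα 2 ng/μL, IIα 2 ng/μL. Substrate PI/PS 50 μM, ATP 100 μM final. Inhibitors from 10 mM DMSO stocks. Run 60 min at 25 °C, ADP by luminescence.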
On the technique in general: ADP-Glo first removes unused ATP, then detects ADP through luciferase.

Data set [5] addresses Phosphatidylinositol 4-kinase type 2-alpha (Homo sapiens, UniProt Q9BTU6). Briefly: Inhibition of PI4K2alpha (unknown origin) assessed as hydrolysis of ATP for 60 mins by ADP-Glo kinase assay. Put shortly: as §2
Data set [6] can be described thus: Inhibition of PI4K3alpha (unknown origin) assessed as hydrolysis of ATP for 60 mins by ADP-Glo kinase assay. More on the design: species or system Homo sapiens. Put shortly: as §2
A short description of data set [7]: Cytotoxicity against human HeLa cells. Format: cell-based.
The test system of data set [8] is Coxsackievirus B3. Briefly: Anticoxsackie activity in CVB3 strain Nancy infected in human HeLa cells assessed as inhibition of virus-induced cytopathic effect after 3 days by XTT assay. Conditions: Enterovirus B.

Sequence of Phosphatidylinositol 4-kinase type 2-alpha (Q9BTU6 whole entry): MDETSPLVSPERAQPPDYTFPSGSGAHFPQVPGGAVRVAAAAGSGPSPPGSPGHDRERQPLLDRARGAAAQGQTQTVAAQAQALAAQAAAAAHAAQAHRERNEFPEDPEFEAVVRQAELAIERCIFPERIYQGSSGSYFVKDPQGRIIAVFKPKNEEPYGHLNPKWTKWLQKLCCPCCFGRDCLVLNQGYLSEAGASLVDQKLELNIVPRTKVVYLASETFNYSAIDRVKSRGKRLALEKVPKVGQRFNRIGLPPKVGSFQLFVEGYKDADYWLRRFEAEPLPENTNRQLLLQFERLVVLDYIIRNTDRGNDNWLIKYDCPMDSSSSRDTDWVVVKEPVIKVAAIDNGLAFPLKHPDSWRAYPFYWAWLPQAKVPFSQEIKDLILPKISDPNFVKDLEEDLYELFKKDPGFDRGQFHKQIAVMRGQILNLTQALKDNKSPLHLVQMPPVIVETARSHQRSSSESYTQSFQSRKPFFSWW

In general, EC50 refers to the midpoint of the concentration-response curve. Regarding `COc1ccc(-c2c(C)nn3c(NCCN4CCOCC4)cc(C)nc23)cc1OC`, the EC50 in the data set with Hepatitis C virus [1] is 1030 nM; in the data set with Coxsackievirus B3 [2], 3380 nM; in the data set with Human rhinovirus sp. it was 2500 nM; in the data set with Hepatitis C virus [3] it was over 44000 nM.
In general, IC50 refers to the midpoint of a concentration-inhibition curve. The term CC50 denotes the concentration that lowers cell viability or growth by half. Read a high CC50 as better tolerance by the cells. For `COc1ccc(-c2c(C)nn3c(NCCNC(C)=O)cc(C)nc23)cc1OC`, the IC50 was 70 nM in [4], over 100000 nM in data set [5] and 59400 nM in data set [6]. For the same compound, the EC50 is 1030 nM in the data set with Hepatitis C virus [1], 1230 nM in the data set with Coxsackievirus B3 [2], 2900 nM with Human rhinovirus sp. and over 44000 nM in the data set on Hepatitis C virus [3]. In data set [7], this compound registered a cytotoxic concentration (CC50) of over 50000 nM.
Regarding `COc1ccc(-c2c(C)nn3c(NCCNC(=O)C(C)C)cc(C)nc23)cc1OC`, the IC50 in [4] was 120 nM; in data set [5] it was over 100000 nM; in data set [6], 62100 nM. Further, the concentration giving a half-maximal response (EC50) with Hepatitis C virus [1] was 1210 nM; with Coxsackievirus B3 [2] it was 11000 nM; with Human rhinovirus sp., 1620 nM; with Hepatitis C virus [3], over 44000 nM. In addition, the CC50 in data set [7] was over 50000 nM.
Regarding `COc1ccc(-c2c(C)nn3c(NCCNS(C)(=O)=O)cc(C)nc23)cc1OC`, the figures for the IC50 in data set [4], in data set [5] and in [6] were 120 nM, over 100000 nM and 29300 nM, respectively. Further, the EC50 turned out to be 910 nM with Hepatitis C virus [1], 1430 nM in the data set on Coxsackievirus B3 [8], 3000 nM in the data set with Human rhinovirus sp. and 42500 nM in the data set with Hepatitis C virus [3]. In [7], this compound showed a CC50 of over 50000 nM.
In the case of `COc1ccc(-c2c(C)nn3c(NCCOC(C)=O)cc(C)nc23)cc1OC`, the IC50 is 67 nM in data set [4], over 100000 nM in data set [5] and 29500 nM in [6]. For the same compound, the EC50 in the data set on Hepatitis C virus [1] is 960 nM; in the data set on Coxsackievirus B3 [2], 860 nM; with Human rhinovirus sp., 1380 nM; in the data set on Hepatitis C virus [3], over 44000 nM. The compound further displayed a CC50 in data set [7] of over 50000 nM.
Consider `COc1ccc(-c2c(C)nc3c(NCCN4CCOCC4)ccnn23)cc1OC`, for which the IC50 in [4] is 93 nM; in data set [5], over 100000 nM; in data set [6] it was 27500 nM. Moreover, the concentration for a half-maximal effect (EC50) with Hepatitis C virus [1] is 370 nM; in the data set with Coxsackievirus B3 [2], 500 nM; in the data set on Human rhinovirus sp., 880 nM; with Hepatitis C virus [3] it was 17900 nM. This compound registered a CC50 in [7] of over 50000 nM.
Consider `COc1ccc(-c2c(C)nc3c(NCCNC(C)=O)cc(Cl)nn23)cc1OC`, for which the IC50 in data set [5] is over 100000 nM; in [6], 82700 nM. Further, the concentration giving a half-maximal response (EC50) in the data set on Hepatitis C virus [1] amounted to 290 nM; in the data set with Coxsackievirus B3 [2], 750 nM; in the data set on Human rhinovirus sp., 1090 nM; with Hepatitis C virus [3], 31800 nM. The compound further registered a CC50 in data set [7] of over 50000 nM.
Turning to `CC(=O)NCCNc1cc(Cl)nn2c(-c3ccc(F)c(C=O)c3)c(C)nc12`, the results for the IC50 in data set [4], in data set [5] and in data set [6] were 89 nM, over 100000 nM and over 100000 nM, respectively. Besides, the EC50 with Hepatitis C virus [1] was 5300 nM; with Coxsackievirus B3 [2], over 50000 nM; in the data set with Human rhinovirus sp., 24300 nM; with Hepatitis C virus [3], 13600 nM. The compound also yielded a CC50 in [7] of over 50000 nM.
In the case of `COc1ccc(-c2c(C)nc3c(NCCNC(C)=O)ccnn23)cc1OC`, the IC50 in data set [4] is 92 nM; in data set [5], over 100000 nM; in [6], 33700 nM. For the same compound, the EC50 in the data set with Hepatitis C virus [1] amounted to 360 nM; in the data set on Coxsackievirus B3 [2] it was 280 nM; in the data set with Human rhinovirus sp. it was 2900 nM; in the data set with Hepatitis C virus [3], 27900 nM. The compound also displayed a CC50 in [7] of over 50000 nM.
`COc1ccc(-c2c(C)nc3c(N)cc(Cl)nn23)cc1OC`: the results for the IC50 in [4], in [5] and in data set [6] were 83 nM, over 100000 nM and over 100000 nM, respectively. Also, the EC50 in the data set with Hepatitis C virus [1] amounted to 210 nM; with Coxsackievirus B3 [2], 23 nM; in the data set on Human rhinovirus sp., 890 nM; with Hepatitis C virus [3], 26500 nM. In addition, half-maximal cytotoxicity in data set [7] (CC50) was put at 1750 nM.
On to `C[C@@]1(O)[C@H](O)[C@@H](CO)O[C@H]1n1ccc2c(N)ncnc21` [BETA-2'-C-METHYL-7-DEAZA-ADENOSINE], for which the EC50 worked out at 210 nM in the data set on Hepatitis C virus [1], 5100 nM in the data set on Human rhinovirus sp. and 210 nM in the data set on Hepatitis C virus [3]. In addition, in [7], the half-maximal cytotoxic concentration (CC50) was over 50000 nM.
